Activity calls are given as the source filed them. The rule behind the calls is not given here.
Columns and labels:
[1] = target: T1, 5-hydroxytryptamine receptor 1A (Rattus norvegicus, UniProt P19327); experiment: Displacement of [3H]-8-OH-DPAT from rat cerebral cortex 5HT1A receptor measured after 15 mins by liquid scintillation counter method
T1 sequence (P19327 whole entry): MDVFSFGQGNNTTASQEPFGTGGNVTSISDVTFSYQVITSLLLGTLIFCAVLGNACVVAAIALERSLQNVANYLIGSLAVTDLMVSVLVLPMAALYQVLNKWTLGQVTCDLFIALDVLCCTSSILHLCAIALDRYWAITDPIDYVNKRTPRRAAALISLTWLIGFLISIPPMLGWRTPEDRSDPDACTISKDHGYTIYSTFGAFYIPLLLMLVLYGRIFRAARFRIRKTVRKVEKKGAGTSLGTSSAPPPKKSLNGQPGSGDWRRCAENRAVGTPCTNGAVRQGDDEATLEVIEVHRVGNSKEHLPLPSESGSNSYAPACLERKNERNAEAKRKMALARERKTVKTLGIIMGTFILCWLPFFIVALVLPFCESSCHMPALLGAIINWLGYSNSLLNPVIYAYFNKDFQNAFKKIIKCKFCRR

[2] = Effect on body temperature in Swiss Albino mouse assessed as rectal body temperature at 10 mg/kg, ip measured after 60 mins by thermometer (reference value: 0.33 to 0.61 degreeC); type: ADME, organism-based; settings: in vivo, 1 h
[3] = Effect on body temperature in Swiss Albino mouse assessed as rectal body temperature at 20 mg/kg, ip measured after 60 mins by thermometer (reference value: 0.33 to 0.61 degreeC); type: ADME, organism-based; settings: in vivo, 1 h
[4] = Effect on body temperature in Swiss Albino mouse assessed as rectal body temperature at 10 mg/kg, ip measured after 120 mins by thermometer (reference value: 0.15 to 1.11 degreeC); type: organism-based; settings: in vivo, 2 h
Mus musculus [5] = experiment: Antipsychotic activity Swiss Albino mouse assessed as inhibition of DOI-induced head twitching by measuring number of episodes at 10 mg/kg, ip administered 30 mins prior to DOI stimulation (reference value: 19.63 to 19.88); type: functional; settings: 0.5 h
In short: (§1)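 Male Albino Swiss mice (24–28 g) were habituated to sawdust-lined cages 20 min before the first treatment. Compounds were suspended in 1% aqueous Tween 80 and given i.p. 30 min before (±)-DOI, 2.5 mg/kg i.p. in aqueous solution. Head twitches were counted blind over 20 min, n=8 per group, mean ± SEM, one-way ANOVA with Dunnett's test.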

[6] = Half life in pooled human liver microsomes assessed as parent compound remaining at 2.5 uM measured up to 45 mins in presence of NADPH by LC-MS analysis; type: ADME, Microsome
In short: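 Compound at 2.5 μM (added from 100 μM stock in 50/50 acetonitrile/water) with 1 mg/mL pooled human liver microsomes and 250 μM NADPH in 0.1 M potassium phosphate pH 7.4 at 37 °C after 5-min preincubation. Sampled at 5, 10, 15, 30, 45 min into ice-cold acetonitrile with atropine internal standard; parent quantified by LC-MS (ESI+, [M+H]+); no-NADPH controls; half-time derived.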

Mus musculus [7] = experiment: Antipsychotic activity Swiss Albino mouse assessed as inhibition of DOI-induced head twitching by measuring number of episodes at 0.625 mg/kg, ip administered 30 mins prior to DOI stimulation (reference value: 19.63 to 19.88); type: functional; settings: 0.5 h; in short: as §1
Mus musculus [8] = experiment: Antipsychotic activity in Swiss Albino mouse assessed as inhibition of apomorphine-induced climbing behaviour at 10 mg/kg, ip administered 30 mins prior to APO challenge and measured after 60 mins; type: functional, organism-based; settings: time 90.0 min
In short: (§2)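 Male Albino Swiss mice received compound i.p. (10 mg/kg in 1% Tween 80) 30 min before the test and apomorphine 2.5 mg/kg s.c. 10 min before the test. Each mouse was placed in a cage with a metal grid and scored positive when all four paws were on the grid. Blinded observation every 10 min to 60 min, then at 120 min. n=8, Fisher's exact test with Yates' correction.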

Mus musculus [9] = experiment: Antipsychotic activity in Swiss Albino mouse assessed as inhibition of apomorphine-induced climbing behaviour at 10 mg/kg, ip administered 30 mins prior to APO challenge and measured after 40 mins; type: functional, organism-based; settings: time 70.0 min; in short: as §2
Mus musculus [10] = experiment: Antipsychotic activity in Swiss Albino mouse assessed as inhibition of apomorphine-induced climbing behaviour at 10 mg/kg, ip administered 30 mins prior to APO challenge and measured after 30 mins; type: functional, organism-based; settings: time 60.0 min; in short: as §2

O=C(NC1CC2CCC(C1)N2Cc1cccc(Cl)c1)c1ccc2ccccc2c1 (stereo unspecified)
Ki [1]: 298 nM
deltaT [2]: 1 °C
deltaT [3]: 0.41 °C
deltaT [4]: 1.16 °C
Activity (Mus musculus [5]): 8.75
half-life at 2.5 µM [6]: > 45 min

O=C(NC1CC2CCC(C1)N2Cc1ccc(F)cc1)c1ccc2ccccc2c1 (stereo unspecified)
Ki [1]: 218 nM
deltaT [2]: 0.5 °C
deltaT [3]: 0.46 °C
deltaT [4]: 0.59 °C
Activity (Mus musculus [7]): 17.63
Activity (Mus musculus [5]): 5.38
inhibition (Mus musculus [8]): Active
half-life at 2.5 µM [6]: > 45 min

O=C(NC1CC2CCC(C1)N2Cc1cccc(F)c1)c1ccc2ccccc2c1 (stereo unspecified)
Ki [1]: 211 nM
deltaT [2]: 0.53 °C
deltaT [3]: 0.43 °C
deltaT [4]: 0.74 °C
Activity (Mus musculus [7]): 17.38
Activity (Mus musculus [5]): 2.38
inhibition (Mus musculus [9]): Active
half-life at 2.5 µM [6]: > 45 min

O=C(NC1CC2CCC(C1)N2Cc1cccc(Br)c1)c1ccc2ccccc2c1 (stereo unspecified)
Ki [1]: 200 nM
deltaT [2]: 0.76 °C
deltaT [3]: 0.49 °C
deltaT [4]: 1.14 °C
Activity (Mus musculus [5]): 11.88
inhibition (Mus musculus [10]): Active
half-life at 2.5 µM [6]: > 45 min

Cc1cccc(CN2C3CCC2CC(NC(=O)c2ccc4ccccc4c2)C3)c1 (stereo unspecified)
Ki [1]: 182 nM
deltaT [2]: 0.73 °C
deltaT [3]: 0.47 °C
deltaT [4]: 0.27 °C
Activity (Mus musculus [5]): 2.38
inhibition (Mus musculus [10]): Active
half-life at 2.5 µM [6]: 30 min
